Published values from different studies.
Compare with care: the assays were run in different laboratories.
Target: SRSF protein kinase 3 (SRPK3, Homo sapiens, UniProt Q9UPE1)

| SMILES | test | setting | endpoint | value |
| --- | --- | --- | --- | --- |
| CCN(CC)CCNC(=O)c1c(C)[nH]c(/C=C2\C(=O)Nc3ccc(F)cc32)c1C | enzyme activity, inhibitor | 10 µM | inhibition | 15% |
| O=C(Nc1ccc(Oc2ccc(F)cc2)cc1)N1CCc2ncccc2[C@H]1c1ccc(F)cc1 | cell-free assay, competition with immobilised ligand | 1 µM | remaining binding | 100% |
| Cn1c2c(c3ccc(Cl)c(Cl)c31)C(C#N)C1(CCN(C(=O)OC(C)(C)C)CC1)NC2=O (racemic) | thermal stability, DSF | 10 µM | ΔTm | 0 °C |
| Cc1ccc(Nc2nccc(N(C)c3ccc4c(C)n(C)nc4c3)n2)cc1S(N)(=O)=O | enzyme activity, inhibitor | 0.3 µM | inhibition | -13% |
| O=C(NS(=O)(=O)c1ccc(NCC2CCOCC2)c([N+](=O)[O-])c1)c1ccc(N2CCN(Cc3ccc(C(F)(F)F)cc3-c3ccc(Cl)cc3)CC2)cc1Oc1cnc2[nH]ccc2c1 | cell-free assay, competition with immobilised ligand | 1 µM | remaining binding | 100% |
| COc1cc2ncnc(Nc3ccc(Oc4ccccc4)cc3C)c2cc1OC | enzyme activity, inhibitor | 1 µM | inhibition | 2% |
| CN(C)C(=O)Cn1cc(-c2nc(C3(c4ccc(-c5cnc(N)nc5)cc4)CC3)no2)cn1 | cell-free assay, competition with immobilised ligand | 1 µM | remaining binding | 100% |
| CC(C)(C)c1nc2c(s1)c1nc(N)ncc1c1ccc(NS(=O)(=O)c3c(F)cccc3F)c(F)c12 | enzyme activity, inhibitor, radiometric | 1 µM | remaining activity | 97% |
| COc1cc(-c2cn(C3CCc4c(F)cccc4N(CC(F)(F)F)C3=O)nn2)ccc1-n1cnc(C)c1 (centres unmarked) | cell-free assay, competition with immobilised ligand | 1 µM | remaining binding | 100% |
| COc1cc(Cl)c(C(=O)N[C@@H](CN[C@H]2CC[C@@H](N)CC2)Cc2ccc(C#N)cc2)cc1-c1ccc(CN[C@H](C)c2ccc(C)cc2)o1 | enzyme activity, inhibitor | 1 µM | remaining activity | 96% |
| Cn1c2c(c3ccc(Cl)c(Cl)c31)C(C#N)C(C)(C)NC2=O (centres unmarked) | thermal stability, DSF | 10 µM | ΔTm | 1.5 °C |
| O=c1nc(-c2ccccn2)sc2ccccc12 | binding, competition with immobilised ligand | 1 µM | remaining binding | 100% |
| Nc1ncnc2occ(-c3ccc(NC(=O)Nc4cc(C(F)(F)F)ccc4F)cc3)c12 | cell-free assay, inhibitor | 20 µM | remaining signal | 88% |
| CCCS(=O)(=O)Nc1ccc(F)c(C(=O)c2c[nH]c3ncc(-c4ccc(Cl)cc4)cc23)c1F | enzyme activity, inhibitor | 1 µM | inhibition | < 10% |
| CCN(CC)c1ccc(C2=NNC(=O)CC2C)cc1[N+](=O)[O-] (centres unmarked) | enzyme activity, inhibitor | 10 µM | remaining activity | 111% |
| Cn1c2c(c3ccccc31)C(C#N)C(C)(C)NC2=O (centres unmarked) | thermal stability, DSF | 10 µM | ΔTm | 0.2 °C |
| CNC(=O)c1cc(Oc2ccc(NC(=O)Nc3ccc(Cl)c(C(F)(F)F)c3)cc2)ccn1 | enzyme activity, inhibitor | 0.3 µM | inhibition | -7% |
| CC/C(=N\NC(=O)NCc1cccc(O)c1)c1ccc(O)c(C)c1O | enzyme activity, inhibitor | 0.1 µM | inhibition | -2.9% |
| CNCc1ccccc1-c1csc([C@H](C)Nc2nc(C)nc3cc(OC)c(OC)cc23)c1 | cell-free assay, competition with immobilised ligand | 1 µM | remaining binding | 89% |
| Cc1cnc(NC2CCOCC2)nc1-n1cnc(C(=O)NC(CN)c2cc(F)cc(Cl)c2)c1 (centres unmarked) | enzyme activity, inhibitor, radiometric | 1 µM | remaining activity | 114% |
